Test results: ChEMBL document CHEMBL1949515, “Regioselective synthesis and antimicrobial activities of some novel aryloxyacetic acid derivatives” (2012)
≈ marks a conversion by molar mass, not a printed value. Calls of active or inactive are those of the source. No cut-off for these calls is given here.

Columns and labels:
Type in all cases: functional
Micrococcus luteus [1] = assay: Antibacterial activity against Sarcina lutea after 24 hrs by agar well diffusion method
Method in brief: (§1)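 Agar well diffusion on nutrient agar seeded with bacterial suspension at 1 × 10⁸ CFU/mL. Wells received compound solution from a stock of 100 mg per mL DMSO. Plates incubated 24 h at 37 °C. Read-out is inhibition zone diameter (mm), done in triplicate and averaged.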

Bacillus subtilis [2] = assay: Antibacterial activity against Bacillus subtilis ATCC 6633 after 24 hrs by agar well diffusion method; method in brief: as §1
Bacillus subtilis [3] = assay: Antibacterial activity against Bacillus subtilis ATCC 6633 after 24 hrs by two fold serial dilution method; settings: ATCC 6633, 24 h
Method in brief: (§2)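 MIC determined by two-fold serial dilution in the appropriate nutrient broth, only for compounds that gave sizeable inhibition zones in the well diffusion screen. Final concentrations stepped down by halves from 66 (66, 33, 16.5 …).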

Candida albicans [4] = assay: Antifungal activity against Candida albicans NRRL Y-477 by two fold serial dilution method; method in brief: as §2
Candida albicans [5] = assay: Antifungal activity against Candida albicans NRRL Y-477 after 48 hrs by agar well diffusion method
Method in brief: (§3)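 Fungal agar well diffusion on Sabouraud dextrose agar seeded at 1 × 10⁶ CFU/mL. Wells received compound solution from a 100 mg per mL DMSO stock. Incubation 48 h at 28 °C. Inhibition zone diameter (mm) measured in triplicate and averaged.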

Pseudomonas aeruginosa [6] = assay: Antibacterial activity against Pseudomonas aeruginosa ATCC 27953 after 24 hrs by agar well diffusion method; method in brief: as §1
Priestia megaterium [7] = assay: Antibacterial activity against Bacillus megaterium after 24 hrs by agar well diffusion method; method in brief: as §1
Klebsiella pneumoniae [8] = assay: Antibacterial activity against Klebsiella pneumoniae ATCC 13883 after 24 hrs by agar well diffusion method; method in brief: as §1
Mycolicibacterium phlei [9] = assay: Antibacterial activity against Mycobacterium phlei after 24 hrs by agar well diffusion method; method in brief: as §1
Saccharomyces cerevisiae [10] = assay: Antifungal activity against Saccharomyces cerevisiae after 48 hrs by agar well diffusion method; method in brief: as §3
Micrococcus luteus [11] = assay: Antibacterial activity against Sarcina lutea after 24 hrs by two fold serial dilution method; method in brief: as §2
Staphylococcus aureus [12] = assay: Antibacterial activity against Staphylococcus aureus ATCC 29213 after 24 hrs by agar well diffusion method; method in brief: as §1
Klebsiella pneumoniae [13] = assay: Antibacterial activity against Klebsiella pneumoniae ATCC 13883 after 24 hrs by two fold serial dilution method; settings: ATCC 13883, 24 h; method in brief: as §2
Priestia megaterium [14] = assay: Antibacterial activity against Bacillus megaterium after 24 hrs by two fold serial dilution method; method in brief: as §2
Saccharomyces cerevisiae [15] = assay: Antifungal activity against Saccharomyces cerevisiae by two fold serial dilution method; method in brief: as §2
Escherichia coli [16] = assay: Antibacterial activity against Escherichia coli ATCC 25922 after 24 hrs by agar well diffusion method; method in brief: as §1
Staphylococcus aureus [17] = assay: Antibacterial activity against Staphylococcus aureus ATCC 29213 after 24 hrs by two fold serial dilution method; settings: ATCC 29213, 24 h; method in brief: as §2
Escherichia coli [18] = assay: Antibacterial activity against Escherichia coli ATCC 25922 after 24 hrs by two fold serial dilution method; settings: ATCC 25922, 24 h; method in brief: as §2
Pseudomonas aeruginosa [19] = assay: Antibacterial activity against Pseudomonas aeruginosa ATCC 27953 after 24 hrs by two fold serial dilution method; settings: ATCC 27953, 24 h; method in brief: as §2
Mycolicibacterium phlei [20] = assay: Antibacterial activity against Mycobacterium phlei after 24 hrs by two fold serial dilution method; method in brief: as §2
Saccharomyces cerevisiae [21] = assay: Antifungal activity against Saccharomyces cerevisiae at 50 ug/ml after 48 hrs by agar well diffusion method; settings: read-out: DIZ
Method in brief: (§4)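 Fungal agar well diffusion. Plates were seeded with 1 × 10⁶ CFU/mL fungal suspension on Sabouraud dextrose agar. Wells were filled with compound solution from a 100 mg/mL DMSO stock. Plates were incubated 48 h at 28 °C. The mean inhibition zone diameter (mm) was taken from triplicate runs. Ketoconazole was the standard.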

Candida albicans [22] = assay: Antifungal activity against Candida albicans NRRL Y-477 at 50 ug/ml after 48 hrs by agar well diffusion method; settings: NRRL Y-477, 48 h, read-out: DIZ; method in brief: as §4

SMILES | MIC (Bacillus subtilis [3]) | MIC (Candida albicans [4]) | MIC (Micrococcus luteus [11]) | MIC (Klebsiella pneumoniae [13]) | MIC (Priestia megaterium [14]) | MIC (Saccharomyces cerevisiae [15]) | MIC (Staphylococcus aureus [17]) | MIC (Escherichia coli [18]) | MIC (Pseudomonas aeruginosa [19]) | diameter of the inhibition zone (DIZ) (Micrococcus luteus [1]) | diameter of the inhibition zone (DIZ) (Bacillus subtilis [2]) | diameter of the inhibition zone (DIZ) (Candida albicans [5]) | diameter of the inhibition zone (DIZ) (Pseudomonas aeruginosa [6]) | diameter of the inhibition zone (DIZ) (Priestia megaterium [7]) | diameter of the inhibition zone (DIZ) (Klebsiella pneumoniae [8]) | diameter of the inhibition zone (DIZ) (Mycolicibacterium phlei [9]) | diameter of the inhibition zone (DIZ) (Saccharomyces cerevisiae [10]) | diameter of the inhibition zone (DIZ) (Staphylococcus aureus [12]) | diameter of the inhibition zone (DIZ) (Escherichia coli [16]) | also measured
CC(=N/NC(=O)COc1ccc(Cl)cc1Cl)/C(=N\Nc1ccc(Br)cc1)Sc1ccccc1 | 66 µg/mL (≈ 117 µM) | 66 µg/mL (≈ 117 µM) | 16.5 µg/mL (≈ 29.1 µM) | 66 µg/mL (≈ 117 µM) | 16.5 µg/mL (≈ 29.1 µM) | 33 µg/mL (≈ 58.3 µM) |  |  |  | 20 mm | 18 mm | 20 mm | inactive | 20 mm | 18 mm | inactive | 23 mm | inactive | inactive | 
O=C(COc1ccc2ccccc2c1)NNCC(=O)Nc1nccs1 | 66 µg/mL (≈ 185 µM) | 66 µg/mL (≈ 185 µM) |  | 33 µg/mL (≈ 92.6 µM) | 8.25 µg/mL (≈ 23.1 µM) | 16.5 µg/mL (≈ 46.3 µM) |  |  |  | inactive | 18 mm | 20 mm | inactive | 22 mm | 23 mm | inactive | 22 mm | inactive | inactive | 
CC(=N\NC(=O)COc1ccc2ccccc2c1)/C(=N\Nc1ccc(Cl)cc1)S(=O)(=O)c1ccccc1 | 33 µg/mL (≈ 61.7 µM) | 8.25 µg/mL (≈ 15.4 µM) |  | 16.5 µg/mL (≈ 30.8 µM) | 16.5 µg/mL (≈ 30.8 µM) | 8.25 µg/mL (≈ 15.4 µM) | 16.5 µg/mL (≈ 30.8 µM) | 8.25 µg/mL (≈ 15.4 µM) | 16.5 µg/mL (≈ 30.8 µM) | inactive | 20 mm | 24 mm | 26 mm | 23 mm | 24 mm | inactive | 30 mm | 23 mm | 28 mm | 
CC(=O)N1CCN(c2ccc(OCC3COC(Cn4ccnc4)(c4ccc(Cl)cc4Cl)O3)cc2)CC1 (stereo not given) [KETOCONAZOLE] |  | 8.25 µg/mL (≈ 15.5 µM) |  |  |  | 4.12 µg/mL (≈ 7.76 µM) |  |  |  |  |  |  |  |  |  |  |  |  |  | zone of inhibition at 50 µg/mL (Saccharomyces cerevisiae [21]): 23 mm; zone of inhibition at 50 µg/mL (Candida albicans [22]): 22 mm

Continued, in another order:

MIC (Bacillus subtilis [3]) | MIC (Candida albicans [4]) | MIC (Micrococcus luteus [11]) | MIC (Klebsiella pneumoniae [13]) | MIC (Priestia megaterium [14]) | MIC (Saccharomyces cerevisiae [15]) | MIC (Staphylococcus aureus [17]) | MIC (Escherichia coli [18]) | MIC (Pseudomonas aeruginosa [19]) | SMILES | diameter of the inhibition zone (DIZ) (Micrococcus luteus [1]) | diameter of the inhibition zone (DIZ) (Bacillus subtilis [2]) | diameter of the inhibition zone (DIZ) (Candida albicans [5]) | diameter of the inhibition zone (DIZ) (Pseudomonas aeruginosa [6]) | diameter of the inhibition zone (DIZ) (Priestia megaterium [7]) | diameter of the inhibition zone (DIZ) (Klebsiella pneumoniae [8]) | diameter of the inhibition zone (DIZ) (Mycolicibacterium phlei [9]) | diameter of the inhibition zone (DIZ) (Saccharomyces cerevisiae [10]) | diameter of the inhibition zone (DIZ) (Staphylococcus aureus [12]) | diameter of the inhibition zone (DIZ) (Escherichia coli [16]) | also measured
8.25 µg/mL (≈ 14.9 µM) | 4.12 µg/mL (≈ 7.45 µM) | 8.25 µg/mL (≈ 14.9 µM) | 16.5 µg/mL (≈ 29.8 µM) | 8.25 µg/mL (≈ 14.9 µM) | 4.12 µg/mL (≈ 7.45 µM) | 8.25 µg/mL (≈ 14.9 µM) | 4.12 µg/mL (≈ 7.45 µM) | 16.5 µg/mL (≈ 29.8 µM) | CC(=N/NC(=O)COc1ccc(Cl)cc1Cl)/C(=N\Nc1ccc(Cl)cc1)S(=O)(=O)c1ccccc1 | 26 mm | 29 mm | 30 mm | 28 mm | 32 mm | 28 mm | 30 mm | 32 mm | 27 mm | 30 mm | MIC (Mycolicibacterium phlei [20]): 4.12 µg/mL (≈ 7.45 µM)
 |  |  | 16.5 µg/mL (≈ 31.6 µM) |  | 4.12 µg/mL (≈ 7.9 µM) |  |  |  | CC(=N/NC(=O)COc1ccc(Cl)cc1Cl)/C(=N\Nc1ccc(Cl)cc1)Sc1ccccc1 | inactive | inactive | inactive | inactive | inactive | 24 mm | 13 mm | 28 mm | inactive | inactive | 
